The subject of one test is SF-295. The experiment in a line: Growth inhibition of human SF295 cells after 48 hrs by sulforhodamine B assay. The test is classed as functional. The note with it: SF-295, 48 h. The method, boiled down: (§1)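 Run in the NCI-DTP 60-cell-line screen. Cells were exposed for 48 h to at least five 10-fold dilutions (0.01 to 100 μM). Cell growth was estimated by sulforhodamine B protein staining. Percentage growth at each level was taken from absorbances at time zero (Tz), of the untreated control (C) and of treated cells (Ti), as [(Ti-Tz)/(C-Tz)]*100.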
A general note: In SRB staining, fixed cells bind dye roughly in proportion to their protein.

Test [1] addresses T1, 3-phosphoinositide-dependent protein kinase 1 (Homo sapiens, UniProt O15530).
T1 sequence (O15530 whole entry): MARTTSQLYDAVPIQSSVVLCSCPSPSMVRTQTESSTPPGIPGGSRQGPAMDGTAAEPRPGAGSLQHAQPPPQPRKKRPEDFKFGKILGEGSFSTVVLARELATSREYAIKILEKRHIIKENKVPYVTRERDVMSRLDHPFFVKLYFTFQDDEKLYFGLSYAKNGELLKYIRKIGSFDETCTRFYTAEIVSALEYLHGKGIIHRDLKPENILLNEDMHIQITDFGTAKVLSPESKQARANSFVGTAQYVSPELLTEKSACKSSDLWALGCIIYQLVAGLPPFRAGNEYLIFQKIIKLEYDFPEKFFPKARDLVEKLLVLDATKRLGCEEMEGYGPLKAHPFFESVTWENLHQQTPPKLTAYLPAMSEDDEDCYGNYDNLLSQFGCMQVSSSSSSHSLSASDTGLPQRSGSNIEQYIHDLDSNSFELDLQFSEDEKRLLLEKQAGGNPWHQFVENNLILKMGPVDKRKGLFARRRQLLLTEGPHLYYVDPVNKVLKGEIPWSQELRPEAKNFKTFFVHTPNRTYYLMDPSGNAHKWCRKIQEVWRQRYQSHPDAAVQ
Nature of the test: Inhibition of recombinant PDK1 using P2925 peptide as substrate by fluorescence polarization assay. Summed up:
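A fluorescence polarization kit assay. Recombinant PDK1 phosphorylates the substrate peptide with DMSO or inhibitor present. The phosphopeptide formed competes with a fluorescein-labeled phosphopeptide tracer for an anti-phosphothreonine antibody, and polarization is then read on a plate reader. A standard reference inhibitor was run alongside.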

The next test concerns DU-145. The experiment in a line: Growth inhibition of human DU145 cells after 48 hrs by sulforhodamine B assay. The test is classed as functional. The note with it: DU-145, 48 h. The method, boiled down:
as §1

The next test deals with KM12. The experiment in a line: Growth inhibition of human KM12 cells after 48 hrs by sulforhodamine B assay. The format is functional. The note with it: KM12, 48 h. Summed up: as §1
Another test relates to LOX IMVI. The experiment in a line: Growth inhibition of human LOXIMVI cells after 48 hrs by sulforhodamine B assay. The test is classed as functional. The method, boiled down: as §1
For another test, the system named is RPMI-8226. The experiment in a line: Growth inhibition of human RPMI8226 cells after 48 hrs by sulforhodamine B assay. The test is classed as functional. The note with it: RPMI-8226, 48 h. Summed up: as §1
In another test the test system is U-251. Nature of the test: Growth inhibition of human U251 cells after 48 hrs by sulforhodamine B assay. The test is classed as functional. The note with it: U-251, 48 h. The method, boiled down: as §1
The next test concerns HOP-92. Nature of the test: Growth inhibition of human HOP92 cells after 48 hrs by sulforhodamine B assay. The format is functional. The note with it: HOP-92, 48 h. The method, boiled down: as §1
Another test concerns PC-3. Nature of the test: Growth inhibition of human PC3 cells after 48 hrs by sulforhodamine B assay. The format is functional. The note with it: PC-3, 48 h. Summed up: as §1
A further test has as its system SF-268. The experiment in a line: Growth inhibition of human SF268 cells after 48 hrs by sulforhodamine B assay. The note with it: SF-268, 48 h. The format is functional. Summed up:
as §1

The test system of test [2] is Hs-578T. The experiment in a line: Growth inhibition of human Hs578T cells after 48 hrs by sulforhodamine B assay. The test is classed as functional. Summed up: as §1
The test system of test [3] is Hs-578T. The experiment in a line: Growth inhibition of human Hs578T cells at 10 uM after 48 hrs by sulforhodamine B assay. The test is classed as functional. The note with it: read-out: GI. Summed up: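 A single-concentration NCI-DTP test at 10 μM, run two times. After 48 h exposure, growth was read by sulforhodamine B staining and expressed as percentage growth, [(Ti-Tz)/(C-Tz)]*100, against time-zero and untreated-control absorbances. Growth inhibition is reported as 100 minus percentage growth.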

The subject of another test is OVCAR-3. The experiment in a line: Growth inhibition of human OVCAR3 cells after 48 hrs by sulforhodamine B assay. The format is functional. The note with it: OVCAR-3, 48 h. Summed up: as §1
Another test deals with RXF 393. Nature of the test: Growth inhibition of human RXF393 cells after 48 hrs by sulforhodamine B assay. The format is functional. The note with it: RXF 393, 48 h. The method, boiled down: as §1

Data on one compound can be found in ChEMBL document CHEMBL1949528, “New inhibitor of 3-phosphoinositide dependent protein kinase-1 identified from virtual screening” (Bioorg Med Chem Lett, 2012).

One may read the GI50 as the concentration at which growth is held to half of that of the control. A low value points to more potent growth inhibition. By IC50 is commonly meant the concentration at which inhibition is half-maximal.

Take `CCOC(=O)c1ccc(Nc2cc(C)nc(Nc3ccc(C(=O)OCC)cc3)n2)cc1`: the concentration for 50% growth inhibition (GI50) in the test on SF-295 worked out at 8.64 µM; in the test on DU-145, 5.39 µM; in the test with KM12, 3.62 µM; in the test with LOX IMVI it was 7.24 µM; in the test with RPMI-8226 it was 3.54 µM; in the test on U-251, 9.88 µM. Also, the 50% growth inhibitory concentration (GI50) in the test with HOP-92 was 3.25 µM; in the test with PC-3 it was 6.02 µM; in the test with SF-268 it was 3.8 µM; in the test on Hs-578T [2], below 10 µM; in the test with OVCAR-3, 2.02 µM; in the test with RXF 393 it was 5.05 µM. For the same compound, the IC50 in [1] worked out at 0.2 µM. The inhibition of growth at 10 µM in the test on Hs-578T [3] stood at 67%.
